Reference: the M2OR odorant receptor database

Key:
Details in all cases: stereoisomer not certain
[1] = test system: OR2T7
How it was run: (§1)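 Each entry records the cell line, G-protein, co-transfected protein and tags used. Methods varied with the source, often transient luciferase assays in mammalian cell lines. A receptor–molecule pair is called responsive (active) if the original authors judged its signal statistically different from baseline and non-responsive (inactive) otherwise.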

[2] = target: OR2T8 (Homo sapiens) (UniProt A6NH00)
How it was run: as §1

[3] = target: OR2V1 (Homo sapiens) (UniProt Q8NHB1)
How it was run: as §1

[4] = target: OR2V2 (Homo sapiens) (UniProt Q96R30)
How it was run: as §1

[5] = test system: OR2W1 G96V
How it was run: as §1

[6] = target: OR2W5P (Homo sapiens) (UniProt A6NFC9)
How it was run: as §1

[7] = target: OR2Y1 (Homo sapiens) (UniProt Q8NGV0)
How it was run: as §1

[8] = test system: OR2Y1
How it was run: as §1

[9] = target: OR2Z1 (Homo sapiens) (UniProt Q8NG97)
How it was run: as §1

[10] = test system: OR3A1
How it was run: as §1
Target sequence in this assay (as listed by the source): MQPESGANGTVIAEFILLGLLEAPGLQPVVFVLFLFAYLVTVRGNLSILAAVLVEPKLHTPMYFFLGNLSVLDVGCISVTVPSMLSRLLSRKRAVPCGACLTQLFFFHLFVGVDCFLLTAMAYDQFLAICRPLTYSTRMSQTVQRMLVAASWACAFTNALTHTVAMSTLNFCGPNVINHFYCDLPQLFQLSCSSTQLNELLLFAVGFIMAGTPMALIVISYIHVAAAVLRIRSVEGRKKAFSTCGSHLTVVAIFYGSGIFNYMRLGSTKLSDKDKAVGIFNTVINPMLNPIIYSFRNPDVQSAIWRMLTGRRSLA

[11] = target: OR3A2 (Homo sapiens) (UniProt P47893)
How it was run: as §1

[12] = test system: OR3A2 R317K
How it was run: as §1

[13] = target: OR3A3 (Homo sapiens) (UniProt P47888)
How it was run: as §1

[14] = test system: OR3A3 T48I L132F
How it was run: as §1

[15] = test system: OR3A1; remark: listed apart in the source
How it was run: as §1
Target sequence in this assay (as listed by the source): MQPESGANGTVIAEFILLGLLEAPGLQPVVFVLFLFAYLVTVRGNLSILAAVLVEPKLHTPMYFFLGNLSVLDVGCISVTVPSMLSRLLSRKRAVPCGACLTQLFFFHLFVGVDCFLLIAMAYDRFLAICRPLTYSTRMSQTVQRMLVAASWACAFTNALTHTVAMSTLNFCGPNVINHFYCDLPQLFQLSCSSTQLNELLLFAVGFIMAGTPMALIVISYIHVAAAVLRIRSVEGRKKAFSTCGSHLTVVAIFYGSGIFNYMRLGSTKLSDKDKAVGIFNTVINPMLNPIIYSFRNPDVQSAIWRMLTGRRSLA

Measured: odorant receptor agonist call

OR2T8 (Homo sapiens), sequence (A6NH00 whole entry): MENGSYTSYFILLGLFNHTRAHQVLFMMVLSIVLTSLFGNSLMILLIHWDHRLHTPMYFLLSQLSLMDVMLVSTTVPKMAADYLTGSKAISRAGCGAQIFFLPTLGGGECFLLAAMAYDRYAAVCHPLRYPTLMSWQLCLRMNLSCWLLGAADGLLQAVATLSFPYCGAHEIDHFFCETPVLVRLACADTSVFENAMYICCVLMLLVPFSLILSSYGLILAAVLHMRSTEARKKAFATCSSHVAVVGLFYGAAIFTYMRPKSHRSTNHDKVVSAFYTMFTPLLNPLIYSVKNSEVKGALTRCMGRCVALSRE
OR3A3 (Homo sapiens), sequence (P47888 whole entry): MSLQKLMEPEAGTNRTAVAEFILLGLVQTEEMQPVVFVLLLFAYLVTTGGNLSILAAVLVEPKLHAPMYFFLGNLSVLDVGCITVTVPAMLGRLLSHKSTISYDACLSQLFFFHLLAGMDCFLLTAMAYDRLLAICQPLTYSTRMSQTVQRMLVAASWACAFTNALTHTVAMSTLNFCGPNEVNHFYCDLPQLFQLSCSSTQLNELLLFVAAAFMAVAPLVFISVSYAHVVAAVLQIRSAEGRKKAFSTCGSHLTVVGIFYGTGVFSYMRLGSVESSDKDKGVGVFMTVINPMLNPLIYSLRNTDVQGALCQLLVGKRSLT
OR2Z1 (Homo sapiens), sequence (Q8NG97 whole entry): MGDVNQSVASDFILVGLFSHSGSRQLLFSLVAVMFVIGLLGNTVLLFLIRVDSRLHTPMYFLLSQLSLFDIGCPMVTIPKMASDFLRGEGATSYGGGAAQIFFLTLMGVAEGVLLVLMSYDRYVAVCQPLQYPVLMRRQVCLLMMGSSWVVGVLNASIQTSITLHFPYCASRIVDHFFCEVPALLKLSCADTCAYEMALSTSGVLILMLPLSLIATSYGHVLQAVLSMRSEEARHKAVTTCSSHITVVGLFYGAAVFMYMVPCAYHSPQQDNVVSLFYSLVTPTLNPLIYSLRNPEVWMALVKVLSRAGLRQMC
OR2V2 (Homo sapiens), sequence (Q96R30 whole entry): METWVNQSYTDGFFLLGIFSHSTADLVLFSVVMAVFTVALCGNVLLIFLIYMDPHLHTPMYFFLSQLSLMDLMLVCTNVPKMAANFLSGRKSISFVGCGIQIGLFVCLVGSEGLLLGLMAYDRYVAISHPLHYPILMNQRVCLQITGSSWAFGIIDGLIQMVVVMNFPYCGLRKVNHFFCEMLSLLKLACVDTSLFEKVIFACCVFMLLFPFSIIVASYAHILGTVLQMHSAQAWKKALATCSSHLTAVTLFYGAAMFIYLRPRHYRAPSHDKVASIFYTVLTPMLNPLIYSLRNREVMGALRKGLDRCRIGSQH
OR2V1 (Homo sapiens), sequence (Q8NHB1 whole entry): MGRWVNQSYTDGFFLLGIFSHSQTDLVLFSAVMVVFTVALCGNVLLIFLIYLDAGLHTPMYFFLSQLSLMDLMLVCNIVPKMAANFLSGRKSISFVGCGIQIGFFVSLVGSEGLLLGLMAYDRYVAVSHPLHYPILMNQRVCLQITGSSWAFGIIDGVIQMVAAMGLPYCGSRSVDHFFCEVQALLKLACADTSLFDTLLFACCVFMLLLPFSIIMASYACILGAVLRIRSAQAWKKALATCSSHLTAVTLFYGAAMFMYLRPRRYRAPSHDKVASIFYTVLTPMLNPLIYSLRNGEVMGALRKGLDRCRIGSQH
OR3A2 (Homo sapiens), sequence (P47893 whole entry): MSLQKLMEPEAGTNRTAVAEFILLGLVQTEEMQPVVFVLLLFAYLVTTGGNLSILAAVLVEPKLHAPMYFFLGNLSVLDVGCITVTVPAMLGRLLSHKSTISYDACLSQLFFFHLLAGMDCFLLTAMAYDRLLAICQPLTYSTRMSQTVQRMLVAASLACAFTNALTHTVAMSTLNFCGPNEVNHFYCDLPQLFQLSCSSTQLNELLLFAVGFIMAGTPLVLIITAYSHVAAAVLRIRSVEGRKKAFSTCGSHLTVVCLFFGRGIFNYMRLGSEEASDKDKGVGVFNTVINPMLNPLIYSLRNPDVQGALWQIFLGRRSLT
OR2Y1 (Homo sapiens), sequence (Q8NGV0 whole entry): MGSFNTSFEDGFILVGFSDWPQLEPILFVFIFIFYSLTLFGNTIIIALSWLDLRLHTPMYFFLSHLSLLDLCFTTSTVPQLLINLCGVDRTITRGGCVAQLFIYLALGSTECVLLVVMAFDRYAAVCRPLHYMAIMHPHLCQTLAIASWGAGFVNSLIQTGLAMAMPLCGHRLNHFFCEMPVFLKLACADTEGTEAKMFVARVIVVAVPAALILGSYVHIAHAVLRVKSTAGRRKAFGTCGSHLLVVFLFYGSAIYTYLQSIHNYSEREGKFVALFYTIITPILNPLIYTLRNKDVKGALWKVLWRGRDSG
OR2W5P (Homo sapiens), sequence (A6NFC9 whole entry): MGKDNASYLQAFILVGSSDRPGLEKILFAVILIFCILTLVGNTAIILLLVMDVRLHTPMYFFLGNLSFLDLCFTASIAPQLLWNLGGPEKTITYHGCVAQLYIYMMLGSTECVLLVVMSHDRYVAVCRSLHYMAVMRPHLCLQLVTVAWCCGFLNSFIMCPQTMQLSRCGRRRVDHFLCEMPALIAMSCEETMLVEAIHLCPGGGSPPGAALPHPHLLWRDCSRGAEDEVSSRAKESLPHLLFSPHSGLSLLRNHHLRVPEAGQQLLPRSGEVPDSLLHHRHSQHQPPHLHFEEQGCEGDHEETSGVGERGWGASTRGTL
OR2W1 G96V, sequence (as listed by the source, stated change not applied): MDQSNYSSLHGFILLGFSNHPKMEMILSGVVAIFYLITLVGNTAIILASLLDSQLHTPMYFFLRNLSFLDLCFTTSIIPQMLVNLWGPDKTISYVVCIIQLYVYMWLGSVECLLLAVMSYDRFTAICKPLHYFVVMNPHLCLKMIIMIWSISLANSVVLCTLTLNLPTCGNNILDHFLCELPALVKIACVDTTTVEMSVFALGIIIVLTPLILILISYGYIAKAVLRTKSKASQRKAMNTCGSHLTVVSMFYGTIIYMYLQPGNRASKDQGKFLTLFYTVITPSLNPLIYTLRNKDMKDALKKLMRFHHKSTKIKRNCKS
OR3A2 R317K, sequence (as listed by the source, stated change not applied): as the sequence (P47893 whole entry) above, with R317K counted along it
OR2T7, sequence (as listed by the source): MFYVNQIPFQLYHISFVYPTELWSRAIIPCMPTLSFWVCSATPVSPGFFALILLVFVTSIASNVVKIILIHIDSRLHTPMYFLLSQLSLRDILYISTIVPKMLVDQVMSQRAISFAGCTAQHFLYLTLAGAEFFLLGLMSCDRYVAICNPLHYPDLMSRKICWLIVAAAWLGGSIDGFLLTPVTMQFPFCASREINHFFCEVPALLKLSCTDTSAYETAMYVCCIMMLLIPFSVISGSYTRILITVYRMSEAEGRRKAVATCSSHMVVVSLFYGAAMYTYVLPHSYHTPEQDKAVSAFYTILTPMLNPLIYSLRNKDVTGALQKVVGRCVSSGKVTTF
OR2Y1, sequence (as listed by the source): as the sequence (Q8NGV0 whole entry) above, with V200L counted along it

C=CCOC(=O)Cc1ccccc1
inactive: [1] | [2] | [3] | [4] | [5] | [6] | [7] | [8] | [9] | [10] | [11] | [12] | [13] | [14]

Cc1c([N+](=O)[O-])c(C)c([N+](=O)[O-])c(C(C)(C)C)c1[N+](=O)[O-]
inactive: [2] | [3] | [4] | [7] | [9] | [11] | [13]

CC(C=O)Cc1ccc2c(c1)OCO2 (stereo not drawn)
inactive: [15] | [10]
